Test results reported in ChEMBL document CHEMBL1799953, “Backbone cyclic peptide inhibitors of protein kinase B (PKB/Akt)” (J Med Chem, 2011).
*1 amine or outer side, *2 acyl side, *3 side chain or, on linkers, in order; H or OH if unused. Where a SMILES comes first, the peptide text is derived from it. Bridges are numbered along the chain shown (N, C = ends). [ ]: non-standard residue; d: D form. N(6-aminohexyl)Gly = O=C(CN(CCCCCCN[*:3])[*:1])[*:2]; NGly(3-aminopropyl) = O=C(CN(CCCN[*:3])[*:1])[*:2]; N(2-Aminoethyl)Gly = O=C(CN(CCN[*:3])[*:1])[*:2]; Adipoyl = O=C(CCCCC(=O)[*:2])[*:1]; Glutaryl = O=C(CCCC(=O)[*:2])[*:1]; Gly(N-(CH2)6NH2) = NCCCCCCNCC(=O)O; Gly(N-2-aminoethyl) = NCCNCC(=O)O; Cha = N[C@@H](CC1CCCCC1)C(=O)O; Gly(N(CH2)3NH2) = NCCCNCC(=O)O; Suc = O=C(CCC(=O)[*:2])[*:1]; hLeu = CC(C)CC[C@H](N)C(=O)O; Nle = CCCC[C@H](N)C(=O)O; Nva = CCC[C@H](N)C(=O)O; Dap = NC[C@H](N)C(=O)O; CO = O=C([*:1])[*:2]; Nlys = NCCCCNCC(=O)O

Molecular target: T1, RAC-alpha serine/threonine-protein kinase (Homo sapiens, UniProt P31749)
Assay: Inhibition of Akt using RPRTSSF peptide and [gamma32]ATP by cell-free radioactive assay
Outline: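 Same reaction: HisΔPHPKBEEEFlag (0.005 units), 50 mM Hepes pH 7.4, 0.1 mM EGTA, 0.1% 2-mercaptoethanol, 10 mM magnesium acetate, 3 μM RPRTSSF, 10 μM [γ32P]ATP. Peptide stock concentration determined by UV spectrophotometry; reference peptide run in every assay.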

T1 sequence (P31749 whole entry): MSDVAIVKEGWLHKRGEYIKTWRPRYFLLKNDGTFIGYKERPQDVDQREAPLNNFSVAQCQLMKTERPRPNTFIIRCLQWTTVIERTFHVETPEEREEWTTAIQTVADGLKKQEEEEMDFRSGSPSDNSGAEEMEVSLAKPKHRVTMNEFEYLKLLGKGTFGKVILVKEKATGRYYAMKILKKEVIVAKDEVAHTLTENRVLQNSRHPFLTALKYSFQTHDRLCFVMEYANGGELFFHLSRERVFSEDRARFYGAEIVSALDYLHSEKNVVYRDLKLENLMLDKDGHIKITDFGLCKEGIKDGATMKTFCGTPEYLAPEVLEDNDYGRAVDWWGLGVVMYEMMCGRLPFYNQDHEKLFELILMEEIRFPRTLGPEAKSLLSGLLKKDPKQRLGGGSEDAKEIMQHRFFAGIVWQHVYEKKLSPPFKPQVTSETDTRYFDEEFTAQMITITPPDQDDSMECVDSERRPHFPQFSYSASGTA

SMILES | IC50 [nM]
CCC[C@@H]1NC(=O)[C@H](CCCNC(=N)N)NC(=O)CN(C(=O)[C@@H](N)CCCNC(=N)N)CCCCNC(=O)NCCCCN(CC(N)=O)C(=O)[C@H](CCC(C)C)NC(=O)[C@H](CN)NC(=O)[C@H](Cc2ccc(O)cc2)NC1=O (H-R[Nlys]R[Nva]Y[Dap][hLeu][Nlys]-NH2; linker 2-8 via CO) | 170
CCC[C@@H]1NC(=O)[C@H](CCCNC(=N)N)NC(=O)CN(C(=O)[C@@H](N)CCCNC(=N)N)CCCCCCNC(=O)NCCCN(CC(N)=O)C(=O)[C@H](CCC(C)C)NC(=O)[C@H](CN)NC(=O)[C@H](Cc2ccc(O)cc2)NC1=O (H-R[N(6-aminohexyl)Gly]R[Nva]Y[Dap][hLeu][NGly(3-aminopropyl)]-NH2; linker 2-8 via CO) | 160
CCC[C@@H]1NC(=O)[C@H](CCCNC(=N)N)NC(=O)CN(C(=O)[C@@H](N)CCCNC(=N)N)CCCNC(=O)NCCCCCCN(CC(N)=O)C(=O)[C@H](CCC(C)C)NC(=O)[C@H](CN)NC(=O)[C@H](Cc2ccc(O)cc2)NC1=O (H-R[NGly(3-aminopropyl)]R[Nva]Y[Dap][hLeu][N(6-aminohexyl)Gly]-NH2; linker 2-8 via CO) | 320
CCC[C@@H]1NC(=O)[C@H](CCCNC(=N)N)NC(=O)CN(C(=O)[C@@H](N)CCCNC(=N)N)CCNC(=O)NCCCN(CC(N)=O)C(=O)[C@H](CCC(C)C)NC(=O)[C@H](CN)NC(=O)[C@H](Cc2ccc(O)cc2)NC1=O (H-R[N(2-Aminoethyl)Gly]R[Nva]Y[Dap][hLeu][NGly(3-aminopropyl)]-NH2; linker 2-8 via CO) | 920
CCC[C@H](NC(=O)[C@H](CCCN=C(N)N)NC(=O)CN(CCN)C(=O)[C@@H](N)CCCN=C(N)N)C(=O)N[C@@H](Cc1ccc(O)cc1)C(=O)N[C@@H](CN)C(=O)N[C@@H](CCC(C)C)C(=O)N(CCCN)CC(N)=O (H-R[Gly(N-2-aminoethyl)]R[Nva]Y[Dap][hLeu][Gly(N(CH2)3NH2)]-NH2) | 250
CCC[C@H](NC(=O)[C@H](CCCN=C(N)N)NC(=O)[C@H](CC1CCCCC1)NC(=O)[C@@H](N)CCCN=C(N)N)C(=O)N[C@@H](Cc1ccc(O)cc1)C(=O)N[C@@H](CN)C(=O)N[C@@H](CCC(C)C)C(N)=O (H-R[Cha]R[Nva]Y[Dap][hLeu]-NH2) | 950
CCC[C@@H]1NC(=O)[C@H](CCCN=C(N)N)NC(=O)CN(C(=O)[C@@H](N)CCCN=C(N)N)CCCNC(=O)NCCCN(CC(N)=O)C(=O)[C@H](CCC(C)C)NC(=O)[C@H](CN)NC(=O)[C@H](Cc2ccc(O)cc2)NC1=O (H-R[NGly(3-aminopropyl)]R[Nva]Y[Dap][hLeu][NGly(3-aminopropyl)]-NH2; linker 2-8 via CO) | 590
CCC[C@@H]1NC(=O)[C@H](CCCN=C(N)N)NC(=O)CN(C(=O)[C@@H](N)CCCN=C(N)N)CCCCCCNC(=O)NCCCCN(CC(N)=O)C(=O)[C@H](CCC(C)C)NC(=O)[C@H](CN)NC(=O)[C@H](Cc2ccc(O)cc2)NC1=O (H-R[N(6-aminohexyl)Gly]R[Nva]Y[Dap][hLeu][Nlys]-NH2; linker 2-8 via CO) | 280
CCC[C@H](NC(=O)[C@H](CCCN=C(N)N)NC(=O)[C@H](CCCCN)NC(=O)[C@@H](N)CCCN=C(N)N)C(=O)N[C@@H](Cc1ccc(O)cc1)C(=O)N[C@@H](CN)C(=O)N[C@@H](CCC(C)C)C(N)=O | 2150
CCC[C@@H]1NC(=O)[C@H](CCCN=C(N)N)NC(=O)CN(C(=O)[C@@H](N)CCCN=C(N)N)CCNC(=O)NCCCCN(CC(N)=O)C(=O)[C@H](CCC(C)C)NC(=O)[C@H](CN)NC(=O)[C@H](Cc2ccc(O)cc2)NC1=O (H-R[N(2-Aminoethyl)Gly]R[Nva]Y[Dap][hLeu][Nlys]-NH2; linker 2-8 via CO) | 282
CCC[C@H](NC(=O)[C@H](CCCN=C(N)N)NC(=O)CN(CCN)C(=O)[C@@H](N)CCCN=C(N)N)C(=O)N[C@@H](Cc1ccc(O)cc1)C(=O)N[C@@H](CN)C(=O)N[C@@H](CCC(C)C)C(=O)N(CCCCN)CC(N)=O (H-R[Gly(N-2-aminoethyl)]R[Nva]Y[Dap][hLeu][Nlys]-NH2) | 176
CCC[C@H](NC(=O)[C@H](CCCN=C(N)N)NC(=O)CN(CCCCCCN)C(=O)[C@@H](N)CCCN=C(N)N)C(=O)N[C@@H](Cc1ccc(O)cc1)C(=O)N[C@@H](CN)C(=O)N[C@@H](CCC(C)C)C(=O)N(CCCCN)CC(N)=O (H-R[Gly(N-(CH2)6NH2)]R[Nva]Y[Dap][hLeu][Nlys]-NH2) | 160
CCC[C@H](NC(=O)[C@H](CCCN=C(N)N)NC(=O)[C@H](CN)NC(=O)[C@@H](N)CCCN=C(N)N)C(=O)N[C@@H](Cc1ccc(O)cc1)C(=O)N[C@@H](CN)C(=O)N[C@@H](CCC(C)C)C(N)=O | 860
CCC[C@H](NC(=O)[C@H](CCCN=C(N)N)NC(=O)CN(CCCCCCN)C(=O)[C@@H](N)CCCN=C(N)N)C(=O)N[C@@H](Cc1ccc(O)cc1)C(=O)N[C@@H](CN)C(=O)N[C@@H](CCC(C)C)C(=O)N(CCN)CC(N)=O (H-R[Gly(N-(CH2)6NH2)]R[Nva]Y[Dap][hLeu][Gly(N-2-aminoethyl)]-NH2) | 320
CCC[C@H](NC(=O)[C@H](CCCN=C(N)N)NC(=O)CN(CCCN)C(=O)[C@@H](N)CCCN=C(N)N)C(=O)N[C@@H](Cc1ccc(O)cc1)C(=O)N[C@@H](CN)C(=O)N[C@@H](CCC(C)C)C(=O)N(CCN)CC(N)=O (H-R[Gly(N(CH2)3NH2)]R[Nva]Y[Dap][hLeu][Gly(N-2-aminoethyl)]-NH2) | 320
CCC[C@H](NC(=O)[C@H](CCCN=C(N)N)NC(=O)CN(CCCCN)C(=O)[C@@H](N)CCCN=C(N)N)C(=O)N[C@@H](Cc1ccc(O)cc1)C(=O)N[C@@H](CN)C(=O)N[C@@H](CCC(C)C)C(=O)N(CCN)CC(N)=O (H-R[Nlys]R[Nva]Y[Dap][hLeu][Gly(N-2-aminoethyl)]-NH2) | 220

Molecular target: T1, RAC-alpha serine/threonine-protein kinase
Assay: Inhibition of Akt using RPRTSSF peptide and [gamma32]ATP at 5 uM by cell-free radioactive assay relative to control
Outline: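 Cell-free 32P kinase assay: HisΔPHPKBEEEFlag (0.005 units, one-step Ni-NTA partial purification), 50 mM Hepes pH 7.4, 0.1 mM EGTA, 0.1% 2-mercaptoethanol, 10 mM magnesium acetate, 3 μM RPRTSSF substrate, 10 μM [γ32P]ATP (1 μCi/well). Inhibitor at 5 μM. Activity loss expressed as percent of uninhibited reaction.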

SMILES | inhibition [%]
CCC[C@@H]1NC(=O)[C@H](CCCNC(=N)N)NC(=O)CN(C(=O)[C@@H](N)CCCNC(=N)N)CCCCNC(=O)NCCCCN(CC(N)=O)C(=O)[C@H](CCC(C)C)NC(=O)[C@H](CN)NC(=O)[C@H](Cc2ccc(O)cc2)NC1=O (H-R[Nlys]R[Nva]Y[Dap][hLeu][Nlys]-NH2; linker 2-8 via CO) | 100
CCC[C@@H]1NC(=O)[C@H](CCCNC(=N)N)NC(=O)CN(C(=O)[C@@H](N)CCCNC(=N)N)CCCCCCNC(=O)NCCCN(CC(N)=O)C(=O)[C@H](CCC(C)C)NC(=O)[C@H](CN)NC(=O)[C@H](Cc2ccc(O)cc2)NC1=O (H-R[N(6-aminohexyl)Gly]R[Nva]Y[Dap][hLeu][NGly(3-aminopropyl)]-NH2; linker 2-8 via CO) | 100
CCC[C@@H]1NC(=O)[C@H](CCCNC(=N)N)NC(=O)CN(C(=O)[C@@H](N)CCCNC(=N)N)CCCNC(=O)NCCCCCCN(CC(N)=O)C(=O)[C@H](CCC(C)C)NC(=O)[C@H](CN)NC(=O)[C@H](Cc2ccc(O)cc2)NC1=O (H-R[NGly(3-aminopropyl)]R[Nva]Y[Dap][hLeu][N(6-aminohexyl)Gly]-NH2; linker 2-8 via CO) | 100
CCC[C@@H]1NC(=O)[C@H](CCCNC(=N)N)NC(=O)CN(C(=O)[C@@H](N)CCCNC(=N)N)CCNC(=O)NCCCN(CC(N)=O)C(=O)[C@H](CCC(C)C)NC(=O)[C@H](CN)NC(=O)[C@H](Cc2ccc(O)cc2)NC1=O (H-R[N(2-Aminoethyl)Gly]R[Nva]Y[Dap][hLeu][NGly(3-aminopropyl)]-NH2; linker 2-8 via CO) | 98
CCC[C@@H]1NC(=O)[C@H](CCCNC(=N)N)NC(=O)[C@@H]2CCCN2C(=O)[C@H](CCCNC(=N)N)NC(=O)CCCC(=O)NCCCCCCN(CC(N)=O)C(=O)[C@H](CCC(C)C)NC(=O)[C@H](CN)NC(=O)[C@H](Cc2ccc(O)cc2)NC1=O (RPR[Nva]Y[Dap][hLeu][N(6-aminohexyl)Gly]-NH2; linker N-8 via Glutaryl) | 32
CCC[C@@H]1NC(=O)[C@H](CCCNC(=N)N)NC(=O)[C@@H]2CCCN2C(=O)[C@H](CCCNC(=N)N)NC(=O)CCCCC(=O)NCCCCCCN(CC(N)=O)C(=O)[C@H](CCC(C)C)NC(=O)[C@H](CN)NC(=O)[C@H](Cc2ccc(O)cc2)NC1=O (RPR[Nva]Y[Dap][hLeu][N(6-aminohexyl)Gly]-NH2; linker N-8 via Adipoyl) | 30
CCC[C@@H]1NC(=O)[C@H](CCCNC(=N)N)NC(=O)CN(C(=O)[C@@H](N)CCCNC(=N)N)CCCCNC(=O)NCCCN(CC(N)=O)C(=O)[C@H](CCC(C)C)NC(=O)[C@H](CN)NC(=O)[C@H](Cc2ccc(O)cc2)NC1=O (H-R[Nlys]R[Nva]Y[Dap][hLeu][NGly(3-aminopropyl)]-NH2; linker 2-8 via CO) | 54
CCCC[C@H](NC(=O)[C@@H](N)CCCNC(=N)N)C(=O)N[C@@H](CCCNC(=N)N)C(=O)N[C@@H](CCC)C(=O)N[C@@H](Cc1ccc(O)cc1)C(=O)N[C@@H](CN)C(=O)N[C@@H](CCC(C)C)C(N)=O (H-R[Nle]R[Nva]Y[Dap][hLeu]-NH2) | 82
CCC[C@@H]1NC(=O)[C@H](CCCNC(=N)N)NC(=O)CN(C(=O)[C@@H](N)CCCNC(=N)N)CCCNC(=O)NCCCN(CC(N)=O)C(=O)[C@H](CCC(C)C)NC(=O)[C@H](CN)NC(=O)[C@H](Cc2ccc(O)cc2)NC1=O (H-R[NGly(3-aminopropyl)]R[Nva]Y[Dap][hLeu][NGly(3-aminopropyl)]-NH2; linker 2-8 via CO) | 98
CCC[C@@H]1NC(=O)[C@H](CCCNC(=N)N)NC(=O)CN(C(=O)[C@@H](N)CCCNC(=N)N)CCCCCCNC(=O)NCCCCN(CC(N)=O)C(=O)[C@H](CCC(C)C)NC(=O)[C@H](CN)NC(=O)[C@H](Cc2ccc(O)cc2)NC1=O (H-R[N(6-aminohexyl)Gly]R[Nva]Y[Dap][hLeu][Nlys]-NH2; linker 2-8 via CO) | 100
CCC[C@@H]1NC(=O)[C@H](CCCNC(=N)N)NC(=O)CN(C(=O)[C@@H](N)CCCNC(=N)N)CCCCNC(=O)NCCN(CC(N)=O)C(=O)[C@H](CCC(C)C)NC(=O)[C@H](CN)NC(=O)[C@H](Cc2ccc(O)cc2)NC1=O (H-R[Nlys]R[Nva]Y[Dap][hLeu][N(2-Aminoethyl)Gly]-NH2; linker 2-8 via CO) | 84
CCC[C@H](NC(=O)[C@H](CCCNC(=N)N)NC(=O)CNCCCCCCN)C(=O)N[C@@H](Cc1ccc(O)cc1)C(=O)N[C@@H](CN)C(=O)N[C@@H](CCC(C)C)C(=O)N(CCN)CC(N)=O (H-[Gly(N-(CH2)6NH2)]R[Nva]Y[Dap][hLeu][Gly(N-2-aminoethyl)]-NH2) | 64
CCC[C@@H]1NC(=O)[C@H](CCCNC(=N)N)NC(=O)[C@@H]2CCCN2C(=O)[C@H](CCCNC(=N)N)NC(=O)CCC(=O)NCCCCCCN(CC(N)=O)C(=O)[C@H](CCC(C)C)NC(=O)[C@H](CN)NC(=O)[C@H](Cc2ccc(O)cc2)NC1=O (RPR[Nva]Y[Dap][hLeu][N(6-aminohexyl)Gly]-NH2; linker N-8 via Suc) | 25
